# Assay outcomes as filed in PubChem.
# Arbovirus inh: arbovirus infection inhibition. arbovirus infection cell-based antiviral screen. inhibition, % at 10 µM. actives 0.37% (n = 200,000); in the data active = inhibition above about 30%
# CHOP inhibitor: inhibitors of CHOP induction in ER stress response; CHO-K1 CHOP-promoter luciferase, tunicamycin-induced, 15-18 h; inhibition, % at 10 µM; actives 3.8% (n = 220,000); AID 2732;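 active = compounds that reduced the stress-induced luciferase reporter signal by more than about 70% of percent inhibition, limit read from the data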;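 note: 0% = tunicamycin plus vehicle and 100% = wells without tunicamycin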
# L major viab: Leishmania major promastigote growth inhibition. Leishmania major promastigotes, resazurin fluorescence viability. inhibition, % at 10 µM. actives 9% (n = 200,000);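 note: promastigotes grown with compound for 44 hours at 28 °C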
# PKD1 kinase inh: inhibitors of human PKD1 kinase; PKD1 kinase fluorescence polarization assay; actives 0.056% (n = 200,000); inhibition, % (test concentration not listed); AID 797; Q15139
# Target sequence (Q15139 whole entry, looked up): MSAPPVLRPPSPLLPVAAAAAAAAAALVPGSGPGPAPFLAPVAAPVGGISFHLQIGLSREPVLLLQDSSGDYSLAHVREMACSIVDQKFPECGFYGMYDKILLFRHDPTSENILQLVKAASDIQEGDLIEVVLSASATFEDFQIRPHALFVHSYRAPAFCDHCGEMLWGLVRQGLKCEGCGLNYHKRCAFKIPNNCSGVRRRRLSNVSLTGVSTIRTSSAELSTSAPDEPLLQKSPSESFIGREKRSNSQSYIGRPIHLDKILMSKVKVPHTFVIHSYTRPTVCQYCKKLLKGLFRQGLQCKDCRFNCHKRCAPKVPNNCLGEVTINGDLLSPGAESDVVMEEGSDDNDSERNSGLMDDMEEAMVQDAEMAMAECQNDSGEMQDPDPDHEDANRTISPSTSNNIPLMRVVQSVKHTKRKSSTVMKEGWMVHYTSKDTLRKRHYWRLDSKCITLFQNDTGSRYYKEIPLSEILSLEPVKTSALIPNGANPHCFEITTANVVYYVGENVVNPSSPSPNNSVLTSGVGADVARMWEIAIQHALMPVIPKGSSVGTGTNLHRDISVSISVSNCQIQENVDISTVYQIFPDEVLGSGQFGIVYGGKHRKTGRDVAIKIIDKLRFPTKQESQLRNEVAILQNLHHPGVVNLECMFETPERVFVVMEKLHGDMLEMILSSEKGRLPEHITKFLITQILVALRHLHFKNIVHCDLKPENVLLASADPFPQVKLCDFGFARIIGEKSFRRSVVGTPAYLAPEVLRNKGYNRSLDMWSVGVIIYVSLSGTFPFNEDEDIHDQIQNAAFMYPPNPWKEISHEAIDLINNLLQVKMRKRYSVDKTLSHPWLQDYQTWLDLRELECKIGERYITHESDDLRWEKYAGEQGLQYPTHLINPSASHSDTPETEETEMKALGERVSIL
# Rad51 HR inh: blocks human Rad51 in homologous recombination; Q06609; inhibition, % at 10 µM; hRad51 DNA strand exchange, fluorescence dequenching; actives 0.085% (n = 200,000);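 active = inhibition above 40% at the single screening dose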;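 note: 0% = DMSO control wells and 100% = blanks with heterologous ssDNA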
#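 material = hRad51 filaments on single-stranded DNA | timing = filaments 15 min 37 °C, then compound 30 min | signal = FRET fluorescence dequenching, excitation 485 nm, emission 520 nm | benchmarks = control wells and blank wells on each plate | evaluation = percent inhibition relative to plate controls and blanks | compound = 10 µM final, single point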
# Wee1 degr inh: human Wee1 degradation inhibition, primary screen; P30291; HeLa Luc-Wee1K328M stability, luciferase luminescence; 100% = proteasome inhibitor MG132 effect; reporter increase, % at 5 µM; actives 1.2% (n = 220,000);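 active = activation above the mean of all tested compounds plus 3 SD, set per screening run, cut at about 8.8% in these data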;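 note: cells exposed to compound for 20 h before luminescence read; 0% = DMSO alone and 100% = MG132 at 30 µM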
# * = called active by the depositor; · = no result given. This is a sample that favours compounds with a hit; in the whole collection about 12% have one here. Cut-off read from the data, not from the text of the source, unless noted: active = inhibition above about 50%; inactive = the rest.
SMILES,Arbovirus inh,CHOP inhibitor,L major viab,PKD1 kinase inh,Rad51 HR inh,Wee1 degr inh
CCN(CC)CCCNC(=O)CSc1nc(C)cc(C)n1,0.8,-7.2,9.7,-7.4,-0.1,-2.4
C/C(=N/NS(=O)(=O)c1ccc(Cl)cc1)c1cccc(NC(=O)c2ccc(Cl)cc2Cl)c1,-19.8,22.2,96.9*,-7.7,·,0.1
COCc1c(C(=O)N2CCN(c3ccc(C(F)(F)F)cn3)CC2)oc2ccccc12,-8.8,39.9,-4.6,-9.2,10.7,0.2
COc1ccc(OC)c(C(=O)CSc2nnc(Cc3cccs3)n2CCc2ccccc2)c1,-12.8,26.7,96.9*,-3.3,-3.4,3.5
N=c1c2c(n(Cc3ccc(Br)cc3)c3c1CCC3)CCCC2,-4.9,9.5,100.0*,-13.6,10.9,0.5
N#Cc1cn(CCOc2ccccc2F)c2ccccc12,-3.0,74.1*,4.0,1.6,1.3,6.1
O/N=C/c1ccc(OCc2ccccc2)c(Cl)c1,-10.1,-52.3,1.7,-5.4,-43.0,5.8
O=C(Nc1ncc(Cc2ccccc2Cl)s1)C1=NCCN1,-17.4,0.1,72.8*,9.9,-2.9,-2.2
CN1CCN(c2ccc(NC(=O)COc3ccccc3Cl)cc2)CC1,-21.9,13.5,100.4*,2.9,1.6,0.0
Cc1ccc(C)c(NC(=S)c2ccccn2)c1,-3.6,-120.6,98.3*,-1.9,3.1,-1.2
CCc1ccc(Nc2ncc3c(n2)CC(C)(C)CC3=O)cc1,·,-4.7,·,·,·,0.1
CCc1ccc(N2CC(C(=O)N/N=C/c3cccc([N+](=O)[O-])c3)CC2=O)cc1 (stereo unspecified),6.5,82.5*,2.0,-1.5,0.3,0.2
CCN1CCCn2c1nc1c2c(=O)n(C)c(=O)n1C,5.4,-12.6,58.7*,-1.4,6.7,-1.0
Cc1c(NC(=O)C(C)OC(=O)c2ccc(Cl)nc2)c(=O)n(-c2ccccc2)n1C (stereo unspecified),-1.9,-11.6,-1.3,-15.0,13.6,-0.3
C#CCn1c(S(=O)(=O)Cc2ccccc2Cl)nc(-c2ccccc2)c1-c1ccccc1,-7.5,80.4*,-2.5,7.3,-4.2,0.2
COCCCN(CCC#N)C(=O)c1c(-c2c(Cl)cccc2Cl)noc1C,·,10.0,·,·,5.6,3.0
COc1ccccc1NS(=O)(=O)c1cc(NC(=O)c2ccc(Cl)nc2)ccc1Cl,1.9,55.7,12.2,0.2,-8.3,6.2
COc1ccc(CC(=O)NCC(=O)N/N=C(/C)c2ccco2)cc1,6.3,-3.4,-0.4,-4.3,10.6,2.6
CC(C(=O)N1CCOCC1)c1ccc([N+](=O)[O-])cc1 (stereo unspecified),7.8,35.2,55.1*,-14.7,5.9,-0.9
Cn1cnnc1Sc1cc(N2CCN(S(=O)(=O)c3ccccc3)CC2)ccc1[N+](=O)[O-],-4.6,-18.4,4.2,-4.5,·,4.2
Cc1ccc(S(=O)(=O)c2cc3ccccc3oc2=Nc2ccc3c(c2)OCCO3)cc1,-9.5,19.3,97.8*,-6.7,8.4,1.5
Cc1ccc(S(=O)(=O)N(CCCO)CC(O)CON=C2c3ccccc3-c3ccccc32)cc1 (stereo unspecified),-45.6,41.3,100.3*,1.7,-2.2,-0.9
CCC(C)(C)NC(=O)Cc1ccc(Cl)cc1,6.6,7.7,3.0,8.8,1.1,-1.4
O=C(CSc1nnc(CCCO)n1-c1ccccc1)Nc1nccs1,6.9,85.3*,-5.5,6.5,-0.4,-2.1
CN(C)CCC(=O)c1ccc2c(c1)OCO2,-2.7,-33.5,98.5*,-0.4,1.0,-0.5
SMILES,Arbovirus inh,CHOP inhibitor,L major viab,PKD1 kinase inh,Rad51 HR inh,Wee1 degr inh
COc1cc2[nH]c(=S)n(Cc3ccc(C)cc3)c(=O)c2cc1OC,-13.0,11.4,-0.4,-12.5,-7.0,-2.8
O=C(CSc1nc2ccccc2c(=O)n1-c1ccccc1)c1c[nH]c2ccccc12,-6.0,76.1*,51.4*,-5.8,0.2,5.9
O=S(=O)(CC(CN1CCCCC1)N1CCCCC1)c1ccccc1 (stereo unspecified),-29.9,-14.2,98.4*,-2.5,-2.3,3.3
O=C(Nc1ccc(N2CCN(C(=O)c3ccc(Cl)cc3)CC2)cc1)c1ccc([N+](=O)[O-])o1,-32.5,55.2,100.0*,5.3,14.9,-0.3
S=C1NCCNC(=S)NCCOCCOCCN1,-0.5,6.9,-7.9,-8.8,3.0,-1.5
CC(C)(C)C(=O)Nc1cc(S(=O)(=O)Nc2ccc(Cl)cc2)ccc1Cl,7.8,74.9*,75.5*,-7.5,-9.6,3.1
CCCCCc1nnc(NC(=O)Cn2cnc3ccccc3c2=O)s1,3.0,9.6,10.9,0.9,-1.4,-2.9
Cc1occc1C(=O)Nc1sc2c(c1C(N)=O)CCC(C(C)(C)C)C2 (stereo unspecified),7.7,58.8,-0.9,-8.1,·,-1.0
Cc1sc2ncnc(Sc3ccccc3C(=O)O)c2c1C,0.3,4.6,0.1,2.9,5.6,1.6
COc1ccc(-c2nc3ccccc3c(=O)n2N)cc1,11.0,-12.3,-10.0,5.4,0.2,0.6
CCN(CC)S(=O)(=O)c1ccc(C(=O)OCC(=O)Nc2ccc(-c3nc4ccc(C)cc4s3)cc2)cc1,-9.5,40.1,57.9*,-5.8,4.7,2.1
COc1cc(Cl)nn(-c2ccccc2)c1=O,2.5,-9.4,6.4,0.3,-19.1,0.8
Cc1ccc(NCC(=O)N/N=C/c2cccc(Br)c2)cc1,9.1,4.0,-3.0,7.3,4.9,-1.2
COc1cc(/C=C/C(=O)c2ccc(NS(=O)(=O)c3ccc(C)cc3)cc2)ccc1OC(F)F,-37.5,37.1,98.5*,-6.6,3.4,3.0
Cc1ccc(NC(=O)Cn2nc(-c3ccccc3Cl)ccc2=O)c(Br)c1,-3.1,15.1,6.2,-4.4,7.2,-0.7
O=C(CSc1ccc2nnc(-c3cccnc3)n2n1)N1CCc2ccccc21,-0.2,·,·,·,·,·
Clc1cccc(CNCCNCc2cccc(Cl)c2)c1,-4.7,16.6,75.4*,2.4,-7.0,4.9
O=C1CC(N2CCN(Cc3ccc4c(c3)OCO4)CC2)C(=O)N1Cc1ccc(N2CCCC2=O)cc1 (stereo unspecified),-2.1,7.8,6.9,9.8,-3.1,0.5
COc1ccccc1N(CC(=O)Nc1c(C)n(C)n(-c2ccccc2)c1=O)S(=O)(=O)c1ccc(C)cc1,-1.0,28.2,-4.2,5.5,·,-1.9
COc1cccc(N=Nc2c(=O)[nH]n3c(=O)c4c([nH]c23)CCC4)c1,9.4,4.2,1.6,-4.2,·,-1.4
CCOC(=O)c1c(NC(=O)CSc2nc3cc(Cl)ccc3c(=O)n2Cc2ccco2)sc(C(=O)N(C)C)c1C,-19.3,40.0,77.8*,-2.4,4.1,-2.1
COc1ccc(-c2nc(CC(=O)O)cs2)cc1OC,12.2,-1.0,-3.7,0.6,20.0,22.7*
N#Cc1c(NC(=O)COC(=O)c2ccc(S(=O)(=O)N3CCCC3)cc2)sc2c1CCCCC2,-11.2,13.1,-10.2,2.4,-9.5,2.9
O=C(Nc1cccc([N+](=O)[O-])c1)C1C2CC/C=C\CCC21 (stereo unspecified),·,-7.1,·,·,5.5,-2.6
CS(=O)(=O)N(Cc1ccc(C(=O)NN=C2CCCCCC2)cc1)c1ccccc1,4.5,-6.0,-9.1,5.5,·,1.0
O=C1NC(SCCCF)=N/C1=C/c1ccc(-n2cncn2)cc1,·,10.6,·,·,8.4,-0.5
Fc1cccc2sc(Nc3nc4ccccc4s3)nc12,3.0,84.8*,46.4,-8.5,3.7,0.6
